Assay results of several laboratories.
Target: Serine/threonine-protein kinase TAO3 (TAOK3, Homo sapiens, UniProt Q9H2K8)
Residues used in one study (Q9H2K8 1-898): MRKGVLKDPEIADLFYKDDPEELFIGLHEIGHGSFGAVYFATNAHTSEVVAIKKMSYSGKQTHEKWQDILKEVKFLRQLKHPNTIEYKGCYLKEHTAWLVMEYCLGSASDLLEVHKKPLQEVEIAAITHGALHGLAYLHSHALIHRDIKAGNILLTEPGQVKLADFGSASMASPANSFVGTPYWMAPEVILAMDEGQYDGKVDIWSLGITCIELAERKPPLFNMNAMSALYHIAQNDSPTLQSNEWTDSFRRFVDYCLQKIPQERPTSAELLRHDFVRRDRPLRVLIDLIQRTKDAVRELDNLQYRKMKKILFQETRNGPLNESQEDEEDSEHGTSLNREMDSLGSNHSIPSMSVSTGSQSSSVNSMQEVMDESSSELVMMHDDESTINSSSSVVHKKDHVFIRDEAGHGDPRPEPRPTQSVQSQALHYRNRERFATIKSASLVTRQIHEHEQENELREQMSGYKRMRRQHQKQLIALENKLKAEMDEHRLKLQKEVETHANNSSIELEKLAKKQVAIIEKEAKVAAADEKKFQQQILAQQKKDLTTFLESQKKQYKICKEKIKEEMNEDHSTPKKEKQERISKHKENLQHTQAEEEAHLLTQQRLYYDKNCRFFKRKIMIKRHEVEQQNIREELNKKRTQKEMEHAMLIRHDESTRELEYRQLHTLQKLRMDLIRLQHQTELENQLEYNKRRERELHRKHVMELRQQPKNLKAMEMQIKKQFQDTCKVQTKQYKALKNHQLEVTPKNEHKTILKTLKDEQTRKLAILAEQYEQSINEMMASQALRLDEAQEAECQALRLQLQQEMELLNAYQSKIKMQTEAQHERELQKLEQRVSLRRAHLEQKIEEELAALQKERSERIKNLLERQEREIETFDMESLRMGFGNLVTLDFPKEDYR

| SMILES | assay | conditions | endpoint | value |
| --- | --- | --- | --- | --- |
| CC(C)(C)c1cc(C=C(C#N)C#N)cc(Br)c1O | enzyme activity, inhibitor | 0.5 µM | remaining activity | 122% |
| Nc1ncc(-c2nc(N3CCOCC3)nc(N3CCOCC3)n2)c(C(F)F)n1 | binding, competition with immobilised ligand | 10 µM | remaining binding | 70% |
| COc1ncccc1-c1cnn2ccc(N3CCN(C(=O)OC(C)C)CC3)nc12 | binding, competition with immobilised ligand | 1 µM | remaining binding | 75% |
| Cn1cncc1[C@](O)(COc1ccc(C#N)cc1-c1ccc(OC(F)(F)F)cc1)c1ccc(C#N)cc1 | cell-free assay, competition with immobilised ligand | 1 µM | remaining binding | 87% |
| Cn1cc(-c2cccc(N3CCc4c(sc5c4CC(C)(C)C5)C3=O)c2CO)cc(Nc2ccncn2)c1=O | enzyme activity, inhibitor | 1 µM | inhibition | 1% |
| Cc1nn(C)cc1-c1nc2c(N3CCN(Cc4ccc(Cl)cc4)CC3)c(Cl)cnc2[nH]1 | binding, competition with immobilised ligand | 1 µM | remaining binding | 87% |
| N#CC1(c2ccccn2)CCN(Cc2cc(C(=O)O)c(=O)n3ccccc23)CC1 | cell-free assay, competition with immobilised ligand | 1 µM | remaining binding | 78% |
| Cn1cc(-c2cc(F)cc(N3CCn4c(cc5c4CCCC5)C3=O)c2CO)cc(Nc2ccc(N3CCN(C4COC4)CC3)cn2)c1=O | enzyme activity, inhibitor | 0.1 µM | inhibition | -6% |
| O=c1[nH]c2ccccc2n1C1CCN(Cc2ccc(-c3[nH]c4cc5ncnc5cc4nc3-c3ccccc3)cc2)CC1 | cell-free assay | 0.5 µM | remaining signal | 111% |
